# Hits are enriched below; roughly 6.6% of the tested compounds scored in any of these assays.
# Fibroblast inh = blocks proliferation of human lung fibroblasts; LL 47 human lung fibroblast viability, ATP luminescence; stronger effect = lower value; viability, % at 10 µM; 85,000 compounds, 1.1% hits; AID 719;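 active = viability at or below 50% in the single dose screen; inactive = viability above 50%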;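 also: compound exposure lasted 72 h before the ATP readout; 100% = median luminescence of untreated cell-only wells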
#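 Assay system: human lung fibroblast line LL 47, low passage. Input: 1,150 fibroblasts seeded per well. Times: overnight cell rest, 72 h compound treatment at 37 °C. Evaluation: % viability of median cell-only signal. Technique: luminescent ATP detection, CellTiter-Glo. Control set: cell-only wells, no compound.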
# Jurkat tox 60K = reduces viability or proliferation of Jurkat cells. AID 463. Jurkat E6.1 viability, ATP luminescence, 48 h. 56,000 compounds, 1.2% hits. inhibition, % at 4 µM;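 active = inhibition above the mean inhibition of all tested compounds plus 3 SD, cut at about 28% in these data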
# HUVEC inhibit = blocks proliferation of human endothelial cells | HUVEC proliferation, CellTiter-Glo luminescence, 72 h; stronger effect = lower value | viability, % at 10 µM (by protocol) | 86,000 compounds, 1.1% hits;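 active = viability at or below 30%; inactive = viability above 30%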;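 also: 100% = median luminescence of DMSO-only cell control wells on each plate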
# H69AR inhibit = blocks growth of human H69AR lung tumor cells. 85,000 compounds, 6% hits. viability, % at 10 µM. H69AR lung tumor viability, ATP luminescence, 72 h; stronger effect = lower value;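 active = viability at or below 40%; inactive = viability above 40%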;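 also: multidrug resistant small cell line overexpressing MRP-1 efflux transporter; 100% = mean luminescence of untreated control wells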
# The depositor's hits bear a star; nt = no result given.
SMILES,Fibroblast inh,Jurkat tox 60K,HUVEC inhibit,H69AR inhibit
CCOC(=O)c1[nH]c(C)c(C(=O)Nc2ccc(C)c(C)c2)c1C,84,13,65,96
Cc1cc(C)c(S(=O)(=O)N2CCCCC2)c(C)c1-n1ncnn1,103,0,84,93
Cc1ccccc1-c1cc2c(nn1)-c1ccccc1C2=O,14*,nt,3.2*,17*
Cc1nc2cc(N3CCCCC3)c(NC(=O)c3cccnc3)cc2c(=O)n1Cc1ccccc1,38*,-6,72,33*
CCN1c2ccccc2NC2C1C(C(C)=O)C(=O)N2c1ccc(Cl)cc1 (centres undefined),79,9,54,18*
Oc1ccc(Br)cc1-c1cc(-c2ccccc2)n[nH]1,71,nt,27*,6.3*
CCOc1ccc(NS(=O)(=O)c2ccc3c(c2)oc(=O)n3C)cc1,93,2,106,100
CCOC(=O)N1CCN(S(=O)(=O)c2ccc(F)cc2)CC1,102,-5,88,104
CCc1nc(Sc2nc(C)cc(C)n2)c2oc3ccccc3c2n1,79,5,102,5.3*
COC(=O)c1ccc(-n2nnnc2SCc2ccccc2OC)cc1,98,9,89,37*
COC(=O)C1=C(Cn2cnc3ccccc32)NC(=O)NC1c1cc(C)ccc1C (centres undefined),99,-2,93,50
Cc1cc(NC(=O)C2CCCN(S(=O)(=O)c3cnc[nH]3)C2)ccc1Br (centres undefined),101,1,98,72
c1nc2sc3c(c2c2nnnn12)CCCC3,90,-12,69,92
O=C(CN1CCCN(S(=O)(=O)c2ccc(Br)cc2)CC1)Nc1ccc2cn[nH]c2c1,103,0,101,2.1*
COc1cc([C@@H]2c3cc4c(cc3[C@H](O)[C@H]3COC(=O)[C@H]23)OCO4)cc(OC)c1OC,53,nt,46,36*
COc1cccc(CN(C)CC(=O)NC(=O)NCc2ccco2)c1,107,-3,101,93
Cc1c(NC(=O)CSc2ccc3c(c2)OCCO3)c(=O)n(-c2ccccc2)n1C,101,-1,97,95
Cc1ccc(S(=O)(=O)Nc2ccnc3ccccc23)cc1,104,nt,94,66
O=C(C1CC1)N1CCc2cc(Br)cc(S(=O)(=O)N3CCCCCC3)c21,83,nt,98,37*
O=C1c2ccccc2-c2onc3c(Oc4ccccc4)cc(O)c1c23,89,nt,63,25*
Cc1nn2c(NCC(C)C)c3c(nc2c1-c1ccccc1)CCC3,88,nt,101,34*
Cc1ccc(CNC(=O)CSc2c3c(nc4cc(Cl)ccc24)CCCC3)o1,87,nt,82,2.7*
O=C(CN1CCN(S(=O)(=O)c2ccc(F)cc2)CC1)Nc1ccc2c(c1)OCO2,48*,3,91,116
C/C(Cl)=C/Cn1c(SCC(C)C)nc2c1c(=O)[nH]c(=O)n2C,57,-1,77,35*
N/C(=N\OC(=O)/C=C/c1ccccc1)c1ccccc1,105,nt,83,39*
SMILES,Fibroblast inh,Jurkat tox 60K,HUVEC inhibit,H69AR inhibit
Cc1ccc(Cn2cccc(NC(=O)c3ccco3)c2=O)cc1,100,0,101,93
CCOc1ccc(-c2nnc3n2N=C(c2ccc(OC)cc2)CS3)cc1,85,nt,97,51
CCN(c1cccc(C(F)(F)F)c1)S(=O)(=O)c1ccc2c(c1)CCN2C(C)=O,90,nt,89,18*
CN(C)c1ccc(NC(=O)Nc2ccc3snnc3c2)cc1,103,-5,93,79
Cc1cccc(-c2c3c(=O)n(C)c(=O)n(C)c3c3nnc4ccccc4n23)c1,nt,2,nt,nt
CC(C)(C)n1cnc2cc(NS(=O)(=O)c3ccccc3)ccc21,39*,4,100,98
CCOC(=O)C(C(C)=O)C(c1ccc(OCCC(C)C)cc1)C(C(C)=O)C(=O)OCC (centres undefined),90,nt,103,80
Cc1ccc2[nH]c(=O)c(CN(CCO)C(=O)N(C)C)cc2c1,98,nt,103,95
CCCN1C(=O)/C(=C2\SC(N3CCCCC3)=NC2=O)c2ccccc21,nt,4,89,19*
Cc1ccc(Cl)cc1NC(=O)COC(=O)C1CCCC1,97,nt,97,101
O=c1c2c3nc4ccccc4nc3n(Cc3ccccc3)c2ncn1Cc1ccco1,98,8,75,63
Cc1ccc(N2C(=O)c3ccc(N)cc3C2=O)cc1,97,-3,77,102
COc1ccccc1CN(Cc1ccco1)S(=O)(=O)c1ccc(-n2cnnn2)c(OC)c1,93,9,87,89
CCCc1nc2oc3c(NCCN(C)C)ncnc3c2c2c1CCCC2,4.3*,6,39,8.9*
O=C(Nc1c(C(=O)Nc2cccc(F)c2)oc2ccccc12)c1ccc2c(c1)OCO2,71,-3,74,24*
Cc1ccc(C2C(/C=C3/SC(=S)NC3=O)=C(c3cccs3)Oc3ccccc32)cc1 (centres undefined),92,nt,49,14*
O=[N+]([O-])c1ccc(Oc2ccc(F)cc2)c2ccncc12,73,nt,54,24*
CC(C)(C)N1C(=O)Cc2c1nc(N)c1c(N)nc(N3CCCCC3CO)c(C#N)c21 (centres undefined),88,-12,74,20*
CCOc1ccc(-c2nc(N)ncc2Oc2cccc(OC)c2)c(O)c1,92,nt,94,14*
CCCc1nnc(NC(=O)c2c(O)c3cccc4c3n(c2=O)CCC4)s1,97,5,108,6.0*
COCc1cc(C)nc(N2CCc3ccccc32)c1C#N,103,-5,96,31*
CC1CCCN(CC(=O)Nc2ccc(S(=O)(=O)NC3CCCCC3)cc2)C1 (centres undefined),101,-2,93,88
Nc1nonc1-c1nc2ccccc2n1CC(=O)NC1CCCC1,99,2,96,87
Cc1ccc(S(=O)(=O)N(C)CC(=O)Nc2ccncc2)cc1,94,6,101,61
O=C(Nc1ccccc1C(=O)O)c1cccc(F)c1,94,nt,74,101
SMILES,Fibroblast inh,Jurkat tox 60K,HUVEC inhibit,H69AR inhibit
Cc1ccc(C(=O)N2CCN(c3cccc(Cl)c3)CC2)cc1C,83,38*,67,94
COc1ccccc1NC(=O)c1ccc(S(=O)(=O)N(C)C)cc1,102,5,103,93
CC(C)(C)N1CC(c2nc3ccccc3n2Cc2ccccc2)CC1=O (centres undefined),83,nt,96,38*
CCOC(=O)Cn1nc(-c2ccc(F)cc2)oc1=O,100,nt,104,102
Cc1sc2ncnc(N3CCN(c4ncccn4)CC3)c2c1C,105,8,63,77
O=C1c2ccncc2C(=O)N1Cc1cccc(Cl)c1,101,nt,96,101
COC(=O)c1cc(NC(=O)c2c(Cl)nc3sccn23)cc(C(=O)OC)c1,6.7*,-2,68,36*
CC1(C)OC(=O)N(c2ccccc2)C12C=Cc1cc(Br)ccc1O2 (centres undefined),91,nt,100,18*

# Compound activity deposited in PubChem by several laboratories.
